Assay results as given in ChEMBL document CHEMBL1146388, “1-Arylpiperazinyl-4-cyclohexylamine derived isoindole-1,3-diones as potent and selective alpha-1a/1d adrenergic receptor ligands” (Bioorg Med Chem Lett, 2007).

What was measured:
[1] = biological target: Adrenergic receptors; alpha-1 A & B (Homo sapiens) (UniProt P35348+P35368); experiment: Selectivity ratio, Ki for human adrenergic alpha-1b receptor to Ki for human adrenergic alpha-1a receptor; type: protein assay
Procedure, shortened: (§1)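 Competition binding against 125I-HEAT on COS cell membranes expressing cloned human α1a-, α1b- or α1d-adrenergic receptor. Affinities are reported as Ki (nM). Selectivity is expressed as Ki(α1b)/Ki(α1a) and Ki(α1b)/Ki(α1d).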

Homo sapiens = organism: Homo sapiens; experiment: Selectivity ratio, Ki for human adrenergic alpha-1b receptor to Ki for human adrenergic alpha-1d receptor; procedure, shortened: as §1
[2] = biological target: T1, Alpha-1A adrenergic receptor (Homo sapiens, UniProt P35348); experiment: Displacement of [125]HEAT from human adrenergic alpha-1a receptor expressed in COS cells
T1 sequence (P35348 whole entry): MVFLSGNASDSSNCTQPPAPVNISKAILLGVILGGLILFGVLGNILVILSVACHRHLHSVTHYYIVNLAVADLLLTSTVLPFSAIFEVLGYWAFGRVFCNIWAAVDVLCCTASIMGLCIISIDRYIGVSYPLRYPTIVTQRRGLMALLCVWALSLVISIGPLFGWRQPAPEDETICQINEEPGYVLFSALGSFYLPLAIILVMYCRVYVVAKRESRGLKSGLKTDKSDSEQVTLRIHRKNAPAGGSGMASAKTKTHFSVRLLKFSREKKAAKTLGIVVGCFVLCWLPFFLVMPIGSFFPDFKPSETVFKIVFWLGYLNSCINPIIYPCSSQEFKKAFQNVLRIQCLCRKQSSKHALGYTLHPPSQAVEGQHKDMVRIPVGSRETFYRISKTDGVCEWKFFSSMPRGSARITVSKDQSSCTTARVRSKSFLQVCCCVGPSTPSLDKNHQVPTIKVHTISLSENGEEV

[3] = biological target: T2, Alpha-1D adrenergic receptor (Homo sapiens, UniProt P25100); experiment: Displacement of [125]HEAT from human adrenergic alpha-1d receptor expressed in COS cells
T2 sequence (P25100 whole entry): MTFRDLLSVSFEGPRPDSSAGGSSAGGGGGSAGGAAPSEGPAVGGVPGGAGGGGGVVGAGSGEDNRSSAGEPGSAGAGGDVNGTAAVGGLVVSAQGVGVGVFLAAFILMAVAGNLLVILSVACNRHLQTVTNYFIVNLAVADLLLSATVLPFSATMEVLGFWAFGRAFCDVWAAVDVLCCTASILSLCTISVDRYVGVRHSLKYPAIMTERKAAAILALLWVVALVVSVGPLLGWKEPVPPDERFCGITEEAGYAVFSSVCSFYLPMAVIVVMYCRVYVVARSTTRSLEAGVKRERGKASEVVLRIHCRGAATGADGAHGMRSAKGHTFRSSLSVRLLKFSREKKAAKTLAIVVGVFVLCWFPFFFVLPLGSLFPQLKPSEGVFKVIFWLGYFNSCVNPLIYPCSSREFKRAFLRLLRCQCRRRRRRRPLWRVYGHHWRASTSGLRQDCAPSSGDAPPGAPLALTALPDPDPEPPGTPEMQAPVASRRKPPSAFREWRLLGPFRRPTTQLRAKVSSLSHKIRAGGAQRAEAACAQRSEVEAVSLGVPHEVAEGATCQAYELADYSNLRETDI

[4] = biological target: T3, Alpha-1B adrenergic receptor (Homo sapiens, UniProt P35368); experiment: Displacement of [125]HEAT from human adrenergic alpha-1b receptor expressed in COS cells
T3 sequence (P35368 whole entry): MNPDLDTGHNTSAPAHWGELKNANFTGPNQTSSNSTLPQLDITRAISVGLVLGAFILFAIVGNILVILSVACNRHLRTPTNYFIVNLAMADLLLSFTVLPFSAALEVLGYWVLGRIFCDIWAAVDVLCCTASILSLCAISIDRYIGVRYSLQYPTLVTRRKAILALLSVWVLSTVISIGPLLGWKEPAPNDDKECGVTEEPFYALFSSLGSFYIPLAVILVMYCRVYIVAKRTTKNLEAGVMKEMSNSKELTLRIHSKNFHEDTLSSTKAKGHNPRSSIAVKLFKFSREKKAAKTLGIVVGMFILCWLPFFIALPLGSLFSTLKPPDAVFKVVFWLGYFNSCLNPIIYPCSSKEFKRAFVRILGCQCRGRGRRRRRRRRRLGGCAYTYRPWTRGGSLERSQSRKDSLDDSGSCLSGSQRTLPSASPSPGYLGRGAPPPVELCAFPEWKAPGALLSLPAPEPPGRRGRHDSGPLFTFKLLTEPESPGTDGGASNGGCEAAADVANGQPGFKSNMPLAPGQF

Row | Structure (SMILES) | Ratio Ki [1] | Ratio Ki (Homo sapiens) | Ki [2] [nM] | Ki [3] [nM] | Ki [4] [nM]
1 | CC(C)Oc1ccccc1N1CCN(C2CCC(N3C(=O)c4cccnc4C3=O)CC2)CC1 (stereo not drawn) | 56 | 30 | 0.8 | 1.5 | –
2 | CC(C)Oc1ccccc1N1CCN(C2CCC(N3C(=O)c4ccncc4C3=O)CC2)CC1 (stereo not drawn) | 56 | 28 | 0.4 | 0.8 | –
3 | CC(C)Oc1ccccc1N1CCN(C2CCC(N3C(=O)c4cc(Cl)c(Cl)cc4C3=O)CC2)CC1 (stereo not drawn) | 401 | 3610 | – | 0.3 | –
4 | CC(C)Oc1ccccc1N1CCN(C2CCC(N3C(=O)c4ccc5ccccc5c4C3=O)CC2)CC1 (stereo not drawn) | 8 | 75 | 1.8 | 0.2 | 15
5 | CC(C)Oc1ccccc1N1CCN(C2CCC(N3C(=O)c4c(F)c(F)c(F)c(F)c4C3=O)CC2)CC1 (stereo not drawn) | 109 | 136 | – | – | –
6 | CC(C)Oc1ccccc1N1CCN(C2CCC(N3C(=O)c4cccc(F)c4C3=O)CC2)CC1 (stereo in doubt; 6c) [listing 1 of 2 here] | – | – | 0.2 | 0.09 | 18
7 | CC(C)Oc1ccccc1N1CCN(C2CCC(N3C(=O)c4cccc(F)c4C3=O)CC2)CC1 (stereo in doubt; 6c) [listing 2 of 2 here] | 90 | 200 | – | – | –
8 | CC(C)Oc1ccccc1N1CCN(C2CCC(N3C(=O)c4cccc(F)c4C3=O)CC2)CC1 (stereo in doubt; 6d) [listing 1 of 2 here] | – | – | 1 | 14.9 | 127
9 | CC(C)Oc1ccccc1N1CCN(C2CCC(N3C(=O)c4cccc(F)c4C3=O)CC2)CC1 (stereo in doubt; 6d) [listing 2 of 2 here] | 127 | 9 | – | – | –
10 | CC(C)Oc1ccccc1N1CCN(C2CCC(N3C(=O)c4ccc5ccc(F)cc5c4C3=O)CC2)CC1 (stereo in doubt; 6f) [listing 1 of 2 here] | – | – | 15 | 16.4 | 269
11 | CC(C)Oc1ccccc1N1CCN(C2CCC(N3C(=O)c4ccc5ccc(F)cc5c4C3=O)CC2)CC1 (stereo in doubt; 6f) [listing 2 of 2 here] | 18 | 16 | – | – | –
12 | CC(C)Oc1ccccc1N1CCN(C2CCC(N3C(=O)c4ccc5ccc(F)cc5c4C3=O)CC2)CC1 (stereo in doubt; 6g) [listing 1 of 2 here] | – | – | 3.9 | 0.5 | 46.5
13 | CC(C)Oc1ccccc1N1CCN(C2CCC(N3C(=O)c4ccc5ccc(F)cc5c4C3=O)CC2)CC1 (stereo in doubt; 6g) [listing 2 of 2 here] | 12 | 93 | – | – | –
